Data set [1] deals with 22Rv1 human prostate cancer cells. Put plainly: Differential nuclear staining. Format: cell-based.
In data set [2] the test system is LNCaP human prostate cancer cells. Put plainly: Differential nuclear staining. Format: cell-based.
A short description of a further data set: in vitro. Format: cell-based. The following applies: human.
The subject of another data set is YT NK-like (YT) cells. Put plainly: Apoptosis/necrosis by annexin V-FITC and PI flow cytometry. Format: cell-based. The following applies: 18 h; for mode of cell death: KTZ 15 μM, CTZ 10 μM, complexes 20–60 μM. In outline:
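YT NK-like cells were exposed to test compounds for 18 h, then handled on ice, stained together with annexin V-FITC and PI, and analysed by flow cytometry with about 10,000 events per sample. Controls were 0.3% v/v DMSO solvent, 600 μM H2O2 and untreated cells. Annexin-positive cells (early plus late) were summed as apoptotic, and PI-only cells counted as necrotic. Values are the mean of three independent measurements with SD.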
(Flow cytometry measures light scatter and fluorescence of single cells or particles in a stream.)

Data set [3] has as its system human cervical HeLa cancer cells. Put plainly: Differential nuclear staining. Format: cell-based. The following applies: for CC50: Homo sapiens, 20 h.
Another data set deals with Calf Thymus (CT) DNA. Put plainly: Circular dichroism. The data set is classed as binding. The following applies: 20 h at 37 °C, pH 7.39 Tris/HCl buffer, up to ri 2.0 (molar ratio drug/DNA). The procedure, abridged:
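Test compound stocks (1.5 mM) were freshly made in water and added to freshly prepared CT DNA (60 μM) in 5 mM Tris/HCl, 50 mM NaClO4, pH 7.39, at drug/DNA molar ratios of 0.5–2.0. Samples were incubated 20 h at 37 °C. Spectra were recorded at 25 °C over 220–420 nm, blank-corrected with noise reduction, and expressed as […].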

Data set [4] concerns DU145 human prostate carcinoma cells. Put plainly: Differential nuclear staining. Format: cell-based.
The subject of data set [5] is all the cancer cells lines studied.
Data set [6] can be described thus: Differential nuclear staining. The data set is classed as cell-based. The note with it: human, MCF-10A non-transformed mammary epithelial cells.
A short description of data set [7]: Differential nuclear staining. The data set is classed as cell-based. The following applies: mouse, wild type mouse embryonic fibroblasts (MEFs).
Data set [8] relates to YT NK-like lymphoblastic lymphoma cells. Put plainly: Differential nuclear staining. Format: cell-based.

Read-outs that look alike come from different tables or passages of the source. Some results are limits rather than exact numbers.

As usually defined, the CC50 is the concentration giving 50% cytotoxicity. A higher CC50 goes with lower toxicity to the cells. On to `C[SH](C)(=O)[Ru-]([Cl])([Cl])([Cl])([Cl])[SH](C)(C)=O.[Na+]` [Compound C1, Na[trans-RuCl4(DMSO)2]], for which the CC50 in data set [1] turned out to be 114 µM; in data set [2], 46.5 µM.

On to `Clc1ccccc1C(c1ccccc1)(c1ccccc1)n1ccnc1` [CTZ, clotrimazole], for which the CC50 at 20 h in “in vitro” was 95.3 µM; in [6], 79.4 µM; in data set [7], 35.3 µM. For the same molecule, the “apoptosis induced relative to any of the Ru-CTZ complexes” value in the data set on YT NK-like (YT) cells is not below 3 fold. Further, the “mode of cell death” value in the data set on YT NK-like (YT) cells is listed as “preferentially through apoptosis”. Moreover, the “Relative Activity (R.A.)” value in data set [1] (22Rv1, relative to KTZ (1-6) or CTZ (7-12)) amounted to 1; in data set [3] (relative to KTZ (1-6) or CTZ (7-12)), 1; in data set [4] (DU145, relative to KTZ (1-6) or CTZ (7-12)), 1; in [2] (LNCaP, relative to KTZ (1-6) or CTZ (7-12)) it was 1; in [8] (YT, relative to KTZ (1-6) or CTZ (7-12)), 1. For the same molecule, the CC50 in data set [1] (Homo sapiens, 22Rv1, 20 h) is 19.2 µM; in data set [3], 94.3 µM; in data set [4] (Homo sapiens, DU-145, 20 h), 43.6 µM; in data set [2] (Homo sapiens, LNCaP, 20 h) it was 15.4 µM; in [8] (20 h), 16.7 µM. Further, the “change of CD spectrum of CT DNA” value in the data set with Calf Thymus (CT) DNA is recorded as “no modifications”. The “cytotoxicity against cancer cell lines (in words)” value in data set [5] was “moderate cytotoxicity”.

For `Cc1ccc(C(C)C)cc1.Cc1ccc(C(C)C)cc1.[Cl][Ru][Cl].[Cl][Ru][Cl]` [Compound C3, [Ru(p-cymene)Cl2]2], the CC50 in data set [1] was 141 µM; in data set [4], 218 µM; in data set [2], 29 µM; in data set [8], 164 µM.

Consider `CC(=O)N1CCN(c2ccc(OCC3COC(Cn4ccnc4)(c4ccc(Cl)cc4Cl)O3)cc2)CC1` (centres unmarked) [KTZ, ketoconazole], for which the “mode of cell death” value with YT NK-like (YT) cells is “preferentially through apoptosis”. For the same molecule, the CC50 in data set [1] (Homo sapiens, 22Rv1, 20 h) is 24.2 µM; in data set [3], 66.7 µM; in data set [4] (Homo sapiens, DU-145, 20 h), 28.6 µM; in data set [2] (Homo sapiens, LNCaP, 20 h) it was 27.9 µM; in data set [8] (20 h), 4.9 µM. Besides, the “change of CD spectrum of CT DNA” value in the data set on Calf Thymus (CT) DNA is “no modifications”. In addition, the CC50 at 20 h in data set [6] was 37 µM; in data set [7], 31.3 µM.

(Values after PMC4207122 (Cell biology and toxicology, 2013).)
